The Ki is a dissociation constant, usually derived from enzyme kinetics or from competition with a known ligand. For orientation: IC50 means the concentration that gives 50% inhibition. A word on the EC50: it is the concentration needed to bring the measured effect to its halfway point.

From ChEMBL document CHEMBL1142276, “Synthesis, cannabinoid receptor affinity, and molecular modeling studies of substituted 1-aryl-5-(1H-pyrrol-1-yl)-1H-pyrazole-3-carboxamides” (J Med Chem, 2008) come the findings set out here.

Calls of active or inactive are those of the source. No cut-off for these calls is given here.

In assay [1] the target is Cannabinoid receptor 2 (Homo sapiens, UniProt P34972). In words: Displacement of [3H]CP-55940 from human recombinant CB2 receptor expressed in HEK cells. The class given is cell-based, HEK293. An outline of the steps:
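Membranes came from HEK cells transfected with human CB2. IC50 values were converted to Ki by Cheng-Prusoff. Values are means of at least three experiments, each in duplicate.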
Background: Displacement assays read how much labelled ligand stays bound in the presence of the test substance.

Assay [2] is filed under the species Homo sapiens. The experiment in a line: Ratio of Ki for human recombinant CB2 receptor to human recombinant CB1 receptor.
Assay [3] deals with Cannabinoid receptor 1 (Homo sapiens, UniProt P21554). The experiment in a line: biochemical. Type of assay: cell-based, HEK293.
Sequence of Cannabinoid receptor 1 (Homo sapiens, UniProt P21554) (P21554 whole entry): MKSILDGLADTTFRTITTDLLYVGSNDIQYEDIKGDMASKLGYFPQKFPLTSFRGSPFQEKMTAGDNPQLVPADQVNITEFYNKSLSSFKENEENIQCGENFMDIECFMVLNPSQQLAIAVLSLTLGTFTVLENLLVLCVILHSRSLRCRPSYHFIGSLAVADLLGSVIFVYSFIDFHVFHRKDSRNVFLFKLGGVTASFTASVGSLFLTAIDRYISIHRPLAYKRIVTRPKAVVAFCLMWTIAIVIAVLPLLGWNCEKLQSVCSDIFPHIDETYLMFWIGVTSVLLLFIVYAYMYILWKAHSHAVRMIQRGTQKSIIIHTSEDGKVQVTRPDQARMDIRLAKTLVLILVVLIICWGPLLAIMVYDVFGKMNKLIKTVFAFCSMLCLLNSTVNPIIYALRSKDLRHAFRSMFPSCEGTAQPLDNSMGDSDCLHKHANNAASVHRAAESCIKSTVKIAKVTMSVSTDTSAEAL
Assay [4] deals with Cannabinoid receptor 1 (Mus musculus, UniProt P47746). The experiment in a line: Activity at mouse CB1 receptor in mouse N18TG2 cells assessed as forskolin-induced cAMP formation. Type of assay: functional, cell-based. An outline of the steps: (§1)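 Intact confluent mouse N18TG2 neuroblastoma cells were stimulated for 10 min at 37 °C with 1 µM forskolin in serum-free DMEM with 20 mM HEPES, 0.1 mg/mL BSA and 0.1 mM IBMX. Compounds were given at various concentrations, with vehicle 0.1% methanol. Cells were then extracted with ethanol and cAMP was measured by kit.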
Sequence of Cannabinoid receptor 1 (Mus musculus, UniProt P47746) (P47746 whole entry): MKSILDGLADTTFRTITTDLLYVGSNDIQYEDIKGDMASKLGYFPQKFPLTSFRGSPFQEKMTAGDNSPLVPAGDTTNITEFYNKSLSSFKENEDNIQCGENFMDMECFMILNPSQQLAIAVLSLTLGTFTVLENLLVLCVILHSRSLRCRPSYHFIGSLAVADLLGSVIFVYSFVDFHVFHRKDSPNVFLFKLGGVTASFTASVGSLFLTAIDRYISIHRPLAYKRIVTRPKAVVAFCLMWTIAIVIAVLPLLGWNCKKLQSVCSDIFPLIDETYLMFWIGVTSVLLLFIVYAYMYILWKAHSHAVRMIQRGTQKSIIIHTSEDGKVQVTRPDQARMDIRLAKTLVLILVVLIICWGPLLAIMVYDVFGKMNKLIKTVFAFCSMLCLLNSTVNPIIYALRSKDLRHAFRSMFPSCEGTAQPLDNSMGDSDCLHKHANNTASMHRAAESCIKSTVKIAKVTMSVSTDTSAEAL
(Cyclic AMP is a second messenger, typically raised through Gs and lowered through Gi signalling.)

For assay [5], the target named is Cannabinoid receptor 1 (Mus musculus) (UniProt P47746). In words: Antagonist activity at mouse CB1 receptor in mouse N18TG2 cells assessed as forskolin-induced cAMP formation in presence of WIN-55212-2. Type of assay: functional, cell-based. An outline of the steps:
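Intact confluent N18TG2 cells were exposed to compound with or without the CB1 agonist WIN55,212-2 at 100 nM, in the presence and absence of 1 µM forskolin. Incubation was 10 min at 37 °C in serum-free DMEM with HEPES, BSA and IBMX, vehicle 0.1% methanol. cAMP in ethanol extracts was quantified by kit.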

Assay [6] shares this target. The experiment in a line: Activity at mouse CB1 receptor in mouse N18TG2 cells assessed as inhibition of forskolin-induced cAMP formation at 200 to 300 nM. Type of assay: functional, cell-based. An outline of the steps:
as §1

Sequence of Cannabinoid receptor 1 (Mus musculus) (P47746 whole entry): as above
Sequence of Cannabinoid receptor 2 (P34972 whole entry): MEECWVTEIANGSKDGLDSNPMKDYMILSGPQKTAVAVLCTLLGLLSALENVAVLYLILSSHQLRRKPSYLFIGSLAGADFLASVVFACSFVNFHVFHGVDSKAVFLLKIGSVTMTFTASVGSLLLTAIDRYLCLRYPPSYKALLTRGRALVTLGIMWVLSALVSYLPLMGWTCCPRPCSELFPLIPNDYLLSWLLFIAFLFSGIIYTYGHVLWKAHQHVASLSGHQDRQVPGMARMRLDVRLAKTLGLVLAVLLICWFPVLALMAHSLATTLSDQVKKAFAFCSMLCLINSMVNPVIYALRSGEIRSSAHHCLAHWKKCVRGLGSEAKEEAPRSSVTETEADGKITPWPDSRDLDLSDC

For the compound `Cc1c(C(=O)NCc2ccc(Cl)c(Cl)c2)nn(-c2ccc(Cl)cc2Cl)c1-n1cccc1`, in assay [1], the Ki turned out to be 0.51 µM. Moreover, in assay [1] (read-out: IC50), the IC50 is 0.65 µM.

In the case of `Cc1c(C(=O)NN2CCCCC2)nn(-c2ccc(Cl)cc2Cl)c1-n1c(C)ccc1C`, the Ratio Ki in assay [2] was found to be 25.8. The results for the Ki in assay [1] and in assay [3] were 0.98 µM and 0.038 µM, respectively. For the same compound, the values for the IC50 in assay [1] (read-out: IC50) and in assay [3] were 1.24 µM and 0.067 µM, respectively.

Take `Cc1c(C(=O)NCc2ccc(Cl)c(Cl)c2)nn(-c2ccc(Cl)c(Cl)c2)c1-n1c(C)ccc1C`: the Ratio Ki in assay [2] was 4.89. Moreover, the Ki was found to be 1.37 µM in assay [1] and 0.28 µM in assay [3]. Further, the IC50 in assay [1] (read-out: IC50) worked out at 1.74 µM; in assay [3], 0.5 µM.

For `Cc1c(C(=O)NCc2ccc(Cl)c(Cl)c2)nn(-c2ccc(F)cc2F)c1-n1c(C)ccc1C`, in assay [2], the Ratio Ki was over 113. Also, the Ki is over 3.94 µM in assay [1] and 0.035 µM in assay [3]. Besides, the values for the IC50 in assay [1] (read-out: IC50) and in assay [3] were over 5 µM and 0.062 µM, respectively. Besides, the EC50 in assay [4] is over 0.06 µM.

Turning to `Cc1c(C(=O)NC2CCCCC2)nn(-c2c(Cl)cc(Cl)cc2Cl)c1-n1c(C)ccc1C`, the Ki in assay [1] is 0.39 µM. For the same compound, in assay [1] (read-out: IC50), the IC50 was 0.5 µM.

For `Cc1c(C(=O)NC2CCCCC2)nn(-c2ccc(F)cc2F)c1-n1cccc1`, the inhibition constant (Ki) in assay [1] is 0.065 µM. Moreover, in assay [1] (read-out: IC50), the IC50 came to 0.083 µM.

Regarding `Cc1c(C(=O)NCC2CCCCC2)nn(-c2ccc(Cl)cc2)c1-n1cccc1`, the Ratio Ki in assay [2] stood at 3.55. Moreover, the Ki in assay [1] turned out to be 0.39 µM; in assay [3], 0.11 µM. In addition, the IC50 turned out to be 0.5 µM in assay [1] (read-out: IC50) and 0.2 µM in assay [3].

Regarding `N#Cc1c(C(=O)NN2CCCCC2)nn(-c2ccccc2)c1-n1cccc1`, the inhibition constant Ki in assay [1] is over 3.94 µM; in assay [3], over 2.82 µM. Further, the IC50 in assay [3] is over 5 µM.

As to `Cc1c(C(=O)NC2CCCCC2)nn(-c2ccc(Cl)c(Cl)c2)c1-n1cccc1`, the Ratio Ki in assay [2] is 0.3. Further, the values for the Ki in assay [1] and in assay [3] were 0.0017 µM and 0.0056 µM, respectively. In addition, the half-maximal inhibitory concentration (IC50) was 0.0022 µM in assay [1] (read-out: IC50) and 0.01 µM in assay [3]. Also, the outcome in assay [5] was Active. For the same compound, the result in assay [6] was inactive. For the same compound, the concentration giving a half-maximal response (EC50) in assay [4] turned out to be 0.001 µM.

As to `Cc1c(C(=O)NCc2ccc(Cl)c(Cl)c2)nn(-c2c(Cl)cc(Cl)cc2Cl)c1-n1cccc1`, the Ki in assay [1] is over 3.94 µM. In addition, the IC50 in assay [1] (read-out: IC50) is over 5 µM.

For `Cc1c(C(=O)NN2CCCCC2)nn(-c2ccccc2)c1-n1cccc1`, the results for the inhibition constant Ki in assay [1] and in assay [3] were over 3.94 µM and over 2.82 µM, respectively. Besides, the values for the concentration for half-maximal inhibition (IC50) entry in assay [1] (hek293) and in assay [3] were “Not Active” and over 5 µM, respectively.

With `Cc1c(C(=O)NC2CCCCC2)nn(-c2ccc(Cl)cc2Cl)c1-n1c(C)ccc1C`, the Ratio Ki in assay [2] worked out at 2.07. The values for the Ki in assay [1] and in assay [3] were 0.087 µM and 0.042 µM, respectively. The IC50 in assay [1] (read-out: IC50) was 0.11 µM; in assay [3], 0.074 µM.

Take `Cc1c(C(=O)NN2CCCCC2)nn(-c2ccc(F)cc2F)c1-n1cccc1`: the Ki in assay [1] came to 2.4 µM. Also, in assay [1] (read-out: IC50), the IC50 is 3 µM.

Turning to `O=C(NN1CCCCC1)c1cc(-n2cccc2)n(-c2ccc(Cl)cc2)n1`, in assay [1], the Ki is over 3.94 µM.

For the compound `Cc1c(C(=O)NN2CCCCC2)nn(-c2ccc(Cl)c(Cl)c2)c1-n1cccc1`, the inhibitory constant (Ki) in assay [1] was determined as 0.02 µM. Further, in assay [1] (read-out: IC50), the IC50 is 0.025 µM.

In the case of `Cc1c(C(=O)NC2CCCCC2)nn(-c2ccc(F)cc2F)c1-n1c(C)ccc1C`, the Ki in assay [1] was found to be 0.57 µM. Further, the IC50 in assay [1] (read-out: IC50) amounted to 0.72 µM.

Regarding `O=C(NC1CCCCC1)c1cc(-n2cccc2)n(-c2ccc(Cl)cc2)n1`, the Ratio Ki in assay [2] was found to be 6.25. Moreover, the Ki in assay [1] came out at 1.75 µM; in assay [3], 0.28 µM. Moreover, the IC50 in assay [1] (read-out: IC50) amounted to 2.22 µM; in assay [3] it was 0.5 µM.

With `Cc1nn(-c2ccc(Cl)cc2)c(-n2cccc2)c1C(=O)NN1CCCCC1`, the inhibitory constant (Ki) in assay [1] is over 3.94 µM. In addition, in assay [3], the IC50 is over 5 µM and the Ki is over 2.82 µM.

Regarding `Cc1c(C(=O)NN2CCCCC2)nn(-c2c(Cl)cc(Cl)cc2Cl)c1-n1c(C)ccc1C`, the Ratio Ki in assay [2] was over 35.8. Besides, the figures for the Ki in assay [1] and in assay [3] were over 3.94 µM and 0.11 µM, respectively. Also, the IC50 in assay [1] (read-out: IC50) is over 5 µM; in assay [3] it was 0.2 µM.

Regarding `Cc1c(C(=O)NC2CCCCC2)nn(-c2ccc(Cl)c(Cl)c2)c1-n1c(C)ccc1C`, in assay [2], the Ratio Ki amounted to 0.093. Besides, the inhibition constant (Ki) in assay [1] was found to be 0.0013 µM; in assay [3], 0.014 µM. In addition, the IC50 in assay [1] (read-out: IC50) was 0.0017 µM; in assay [3] it was 0.025 µM.

Turning to `Cc1c(C(=O)NN2CCCCC2)nn(-c2ccc(Cl)c(Cl)c2)c1-n1c(C)ccc1C`, the Ki in assay [1] was 0.029 µM. The IC50 in assay [1] (read-out: IC50) was determined as 0.037 µM.

With `O=C(NN1CCCCC1)c1cc(-n2cccc2)n(-c2ccccc2)n1`, in assay [1], the Ki is over 3.94 µM. In assay [3], the IC50 is over 5 µM and the Ki is over 2.82 µM.

Regarding `Cc1c(C(=O)NN2CCCCC2)nn(-c2ccc(F)cc2F)c1-n1c(C)ccc1C`, the inhibitory constant (Ki) in assay [1] is over 3.94 µM. For the same compound, the IC50 in assay [1] (read-out: IC50) was over 5 µM.

For `Cc1c(C(=O)NN2CCCCC2)nn(-c2c(Cl)cc(Cl)cc2Cl)c1-n1cccc1`, the Ratio Ki in assay [2] is over 2.19. Also, the results for the Ki in assay [1] and in assay [3] were over 3.94 µM and 1.8 µM, respectively. In addition, the concentration for half-maximal inhibition (IC50) was over 5 µM in assay [1] (read-out: IC50) and 3.2 µM in assay [3].

On to `N#Cc1c(C(=O)NN2CCCCC2)nn(-c2ccc(Cl)cc2)c1-n1cccc1`, for which, in assay [2], the Ratio Ki was over 1.4. Also, in assay [1], the Ki was over 3.94 µM. For the same compound, in assay [3], the IC50 worked out at 5 µM and the Ki was 2.82 µM.

In the case of `Cc1c(C(=O)NCc2ccc(Cl)c(Cl)c2)nn(-c2ccc(Cl)c(Cl)c2)c1-n1cccc1`, in assay [1], the Ki came to 0.15 µM. In addition, in assay [1] (read-out: IC50), the IC50 was 0.19 µM.

As to `N#Cc1c(C(=O)NCc2ccc(Cl)c(Cl)c2)nn(-c2ccccc2)c1-n1cccc1`, the Ki in assay [1] was over 3.94 µM. In assay [1] (read-out: IC50), the IC50 was over 5 µM.

On to `Cc1c(C(=O)NN2CCCCC2)nn(-c2ccc(Cl)cc2)c1-n1cccc1`, for which, in assay [2], the Ratio Ki stood at 19.8. The Ki in assay [1] was found to be 2.18 µM; in assay [3] it was 0.11 µM. Further, the IC50 in assay [1] (read-out: IC50) was 2.77 µM; in assay [3] it was 0.2 µM.

On to `Cc1c(C(=O)NN2CCOCC2)nn(-c2ccc(F)cc2F)c1-n1cccc1`, for which the Ki in assay [1] is over 3.94 µM; in assay [3], over 2.82 µM. Further, the IC50 in assay [1] (read-out: IC50) and in assay [3] was over 5 µM throughout.

Turning to `Cc1c(C(=O)NN2CCCCC2)nn(-c2ccc(Cl)cc2Cl)c1-n1cccc1`, the Ratio Ki in assay [2] is 0.94. The Ki in assay [1] came out at 1.73 µM; in assay [3] it was 1.85 µM. The IC50 in assay [1] (read-out: IC50) came out at 0.2 µM; in assay [3], 3.3 µM.

For `Cc1c(C(=O)NCc2ccc(Cl)c(Cl)c2)nn(-c2ccc(F)cc2F)c1-n1cccc1`, in assay [1], the inhibition constant (Ki) came to 0.39 µM. The IC50 in assay [1] (read-out: IC50) amounted to 0.5 µM.

Consider `Cc1c(C(=O)NC2CCCCC2)nn(-c2ccc(Cl)cc2Cl)c1-n1cccc1`, for which the Ratio Ki in assay [2] stood at 1.14. The Ki came to 0.064 µM in assay [1] and 0.056 µM in assay [3]. The values for the half-inhibitory concentration (IC50) in assay [1] (read-out: IC50) and in assay [3] were 0.081 µM and 0.1 µM, respectively.

Regarding `Cc1c(C(=O)NCc2ccc(Cl)c(Cl)c2)nn(-c2ccc(Cl)cc2Cl)c1-n1c(C)ccc1C`, the Ratio Ki in assay [2] turned out to be 141. In addition, the Ki in assay [1] turned out to be 3.94 µM; in assay [3], 0.028 µM. For the same compound, the half-maximal inhibitory concentration (IC50) in assay [1] (read-out: IC50) turned out to be 5 µM; in assay [3], 0.05 µM. Besides, the result in assay [6] was inactive. The half-maximal effective concentration (EC50) in assay [4] turned out to be 0.025 µM.

In the case of `Cc1nn(-c2ccc(Cl)cc2)c(-n2cccc2)c1C(=O)NCc1ccc(Cl)c(Cl)c1`, in assay [1], the Ki is over 3.94 µM.
